Assay results collected from several papers.
Protocols differ between the studies behind these lines.
Target: Mitogen-activated protein kinase kinase kinase 11 (MAP3K11, Homo sapiens, UniProt Q16584)

Cc1nn(CC(F)(F)F)cc1Nc1ncc(C2CC2)c(NCCCNC(=O)C2CCC2)n1 has a remaining activity of 94% (enzyme activity, inhibitor, radiometric; 1 µM).
The remaining signal of N#CCCc1ccc2c(c1)-c1[nH]c3ccc([N+](=O)[O-])cc3c1CC(=O)N2 is reported as 18.4% (cell-free assay; 0.5 µM).
For COCCOc1nc(-c2ccc(Cl)nc2)nc2c1CN(C(=O)c1ncn3ccccc13)CC2, the remaining binding was 100% (cell-free assay, competition with immobilised ligand; 0.1 µM).
CNC(=O)c1cc(Oc2ccc(NC(=O)Nc3ccc(Cl)c(C(F)(F)F)c3)cc2)ccn1 gave a remaining signal of 98.3% (cell-free assay; 0.5 µM).
With CCC(=O)N[C@@H]1CC[C@H](C(=O)N(C)c2ccc(-c3nc4ccccc4o3)cc2)C1 the remaining binding was 100% (cell-free assay, competition with immobilised ligand; 1 µM).
With O=C(NCCCNc1nc(Nc2cccc(NC(=O)N3CCCC3)c2)ncc1C1CC1)C1CCC1 the remaining activity was 27% (enzyme activity, inhibitor, radiometric; 1 µM).
For COc1cc(Nc2cnc(C#N)c(O[C@H](C)CN(C)C)n2)ncc1-c1cnn(C)c1, the remaining activity was 68% (enzyme activity, inhibitor, radiometric; 1 µM).
For CC(C)(O)c1cncc(-c2nc3ccc(F)cc3n2C2CC2)c1, the remaining binding was 100% (cell-free assay, competition with immobilised ligand; 1 µM).
For NS(=O)(=O)c1ccc(CNc2nc(Nc3cccc(CN4CCOCC4)c3)ncc2Br)cc1, the remaining activity was 34% (enzyme activity, inhibitor, radiometric; 1 µM).
COc1cc(/C=C/C(=O)CC(=O)/C=C/c2ccc(O)c(OC)c2)ccc1O has an activity vs control of 14% (enzyme activity, inhibitor; 1 µM).
The remaining binding of CCOCCn1cc(C(=O)Nc2ccc(-n3nc(-c4cccnc4)cc3C(F)(F)F)cn2)ccc1=O is reported as 100% (cell-free assay, competition with immobilised ligand; 1 µM).
With Cc1nn(CC(F)(F)F)cc1Nc1nccc(NCCCNC(=O)C2CCC2)n1 the remaining activity was 106% (enzyme activity, inhibitor, radiometric; 1 µM).
For Cn1nc(C(=O)NCc2ccc(C(=O)O)cc2)cc1-c1ccc2[nH]ccc2c1, the remaining binding was 87% (cell-free assay, competition with immobilised ligand; 0.1 µM).
O=C(Nc1cnn(-c2csc(C(=O)NC3COC3)c2)c1)Nc1c(F)cccc1Cl has a remaining activity of 84.7% (enzyme activity, inhibitor; 5 µM).
Cc1ccc(NC(=O)c2ccc(CN3CCN(C)CC3)cc2)cc1Nc1nc(-c2cccnc2)cs1 gave a remaining signal of 101% (cell-free assay; 0.5 µM).
For C[C@H]1CCN(c2nccc(-c3cnn4ncccc34)n2)C1, the remaining binding was 93% (binding; 1 µM).
c1cc(CN2CCOCC2)cc(Nc2nccc(NCCc3cnc[nH]3)n2)c1 gave a remaining activity of 82% (enzyme activity, inhibitor, radiometric; 1 µM).
For O=C(NCc1ncc(C(F)(F)F)cc1Cl)c1ccc2c(c1)C1(CCS(=O)(=O)CC1)[C@@H](C1CC1)N2S(=O)(=O)c1ccc(F)cc1, the remaining binding was 100% (cell-free assay, competition with immobilised ligand; 1 µM).
